From PMC2913441 (Chemical biology & drug design, 2010)

Tests used:
Format in all cases: binding
[1] = biological target: T1, Mdm2 (Homo sapiens, UniProt Q00987); assay: Interaction with Mdm2; conditions: result in words; assay not stated
Target sequence in this assay (Q00987 whole entry): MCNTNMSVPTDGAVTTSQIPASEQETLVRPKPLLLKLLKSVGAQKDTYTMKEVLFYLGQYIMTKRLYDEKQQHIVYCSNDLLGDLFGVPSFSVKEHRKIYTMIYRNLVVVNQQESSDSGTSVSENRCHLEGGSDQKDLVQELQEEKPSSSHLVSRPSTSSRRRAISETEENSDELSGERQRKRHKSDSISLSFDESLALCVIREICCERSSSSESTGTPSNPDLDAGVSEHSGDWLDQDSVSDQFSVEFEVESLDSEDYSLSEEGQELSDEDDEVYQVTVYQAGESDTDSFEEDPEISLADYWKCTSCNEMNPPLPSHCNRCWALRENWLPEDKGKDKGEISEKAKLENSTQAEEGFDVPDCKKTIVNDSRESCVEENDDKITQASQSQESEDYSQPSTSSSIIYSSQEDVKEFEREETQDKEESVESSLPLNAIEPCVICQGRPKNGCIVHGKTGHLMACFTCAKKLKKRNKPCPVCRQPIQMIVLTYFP

[2] = biological target: T1, Mdm2; assay: Fluorescence polarization; conditions: read-out: inhibition constant (Ki) of Mdm2; FP assay, competition with p53-like peptide
Method in brief: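 Competitive fluorescence polarization assay: a fluorescent p53-like peptide is bound to recombinant Mdm2 and displaced by the test compound across a range of concentrations, giving dose–response curves. The binding constant and inhibition curves were fitted to derive Ki.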
Target sequence in this assay (Q00987 1-118): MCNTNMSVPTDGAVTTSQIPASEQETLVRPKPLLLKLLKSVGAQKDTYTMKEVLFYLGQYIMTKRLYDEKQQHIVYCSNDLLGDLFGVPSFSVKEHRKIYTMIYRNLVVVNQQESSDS

[3] = biological target: Mdm2/p53 complex (Homo sapiens, UniProt Q00987); assay: NMR-based antagonist induced dissociation assay; conditions: read-out: dissociation constant (Kd) of the compound-Mdm2 interaction; AIDA-NMR; 14 μM Mdm2/p53 complex mixed with compound in 1:1 molar ratio
Mdm2/p53 complex, sequence (Q00987 1-118, one chain of several): as the sequence (Q00987 1-118) above
Method in brief: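 Variant of antagonist-induced dissociation NMR (SEI-AIDA). The preformed Mdm2/p53 complex (14 μM) is mixed with the test compound at a 1:1 molar ratio. The amount of p53 released from the complex is estimated from the 1D spectrum. The Kd of the Mdm2–compound interaction is then calculated from the released fraction.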

Cc1cc(C)c(NC(=O)C2C(=O)Nc3sc4c(c3C(=O)N2Cc2ccc(Cl)cc2)CCCC4)c(C)c1 (centres unmarked) [5a-6, 3,4,6,7,8,9-Hexahydro-3-(N-mesityl)-carboxamide-4-(4-chlorobenzyl)-1H-benzothieno-[2,3-e]-1,4-diazepine-2,5-dione]
interaction with Mdm2 [1]: weak interaction

O=C(NCc1ccccc1)C1C(=O)Nc2sc3c(c2C(=O)N1Cc1ccc(Cl)cc1)CCCC3 (centres unmarked) [5a-7, 3,4,6,7,8,9-Hexahydro-3-(N-benzyl)-carboxamide-4-(4-chlorobenzyl)-1H-benzothieno-[2,3-e]-1,4-diazepine-2,5-dione]
Ki [2]: 40 µM
Kd [3]: 30 ± 20 µM

O=C(NCc1ccc(Cl)c(Cl)c1)C1C(=O)Nc2sc3c(c2C(=O)N1Cc1ccc(Cl)cc1)CCCC3 (centres unmarked) [5a-8, 3,4,6,7,8,9-Hexahydro-3-(N-3,4-dichlorobenzyl)-carboxamide-4-(4-chlorobenzyl)-1H-benzothieno-[2,3-e]-1,4-diazepine-2,5-dione]
Ki [2]: 45 µM
Kd [3]: 10 ± 6 µM
